Reference: publication PMC5656813 (Arthritis & Rheumatology (Hoboken, N.j.), 2017)

Experiments:
[1] = system: RA patients with an inadequate response to MTX; assay: Study 2; assay type: in vivo, human; settings: for ACR20 responders at week 4 / ACR50 responders at week 4 / DAS28‐CRP, mean change from baseline at week 4 / EULAR cumulative score, good/moderate, at week 4 / HAQ DI score, mean change from baseline at week 4 / Patient's assessment of pain, mean change from baseline at week 4 / Patient's global assessment of disease activity, mean change from baseline at week 4 / Physician's global assessment of disease activity, mean change from baseline at week 4 / Remission rate (DAS28‐CRP <2.6) at week 4 / SJC66, mean change from baseline at week 4 / Serum CRP, mean change from baseline at week 4 / TJC68, mean change from baseline at week 4: study 2
How it was run: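 Randomized, double-blind, placebo-controlled dose-ranging trial: 91 RA patients, 19 sites in 4 countries, 1:1:1:1:1 allocation. Patients had MTX for ≥12 weeks and a stable 7.5–25 mg/week dose for ≥4 weeks, continued throughout. Oral capsules once daily at 30, 75, 150 or 300 mg for 4 weeks. Read-outs: ACR responses, DAS28-CRP and HAQ DI change from baseline at week 4. Intent-to-treat population.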

RA patients = assay: Study 2, treatment‐emergent adverse events; assay type: in vivo, human; settings: 30 mg once daily
How it was run: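 Both double-blind, placebo-controlled trials in RA patients on stable MTX. Oral capsules daily for 4 weeks, with 7–10-day follow-up: 200 mg once daily or 100 mg twice daily (study 1); 30, 75, 150 or 300 mg once daily (study 2). At every visit: AEs, vital signs, hematology, serum biochemistry, coagulation and urinalysis. EKG at baseline and follow-up, plus week 4 in study 1. Safety population, descriptive treatment-emergent AE summaries.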

Structure (SMILES): O=C(Nc1nc2cccc(-c3ccc(CN4CCS(=O)(=O)CC4)cc3)n2n1)C1CC1 [Filgotinib]
- ACR20 responders at week 4 ([1]; 30 mg once daily): 6 (35.3) no. (%)
- ACR50 responders at week 4 ([1]; 30 mg once daily): 2 (11.8) no. (%)
- DAS28‐CRP, mean change from baseline at week 4 ([1]; 30 mg once daily): −1.08
- EULAR cumulative score, good/moderate, at week 4 ([1]; 30 mg once daily): 58.8%
- HAQ DI score, mean change from baseline at week 4 ([1]; 30 mg once daily): −0.15
- Patient's assessment of pain, mean change from baseline at week 4 ([1]; 30 mg once daily): −7.41 0–10‐cm VAS
- Patient's global assessment of disease activity, mean change from baseline at week 4 ([1]; 30 mg once daily): −11.88 0–10‐cm VAS
- Physician's global assessment of disease activity, mean change from baseline at week 4 ([1]; 30 mg once daily): −9.76 0–10‐cm VAS
- Remission rate (DAS28‐CRP <2.6) at week 4 ([1]; 30 mg once daily): 2 (11.8) no. (%)
- SJC66, mean change from baseline at week 4 ([1]; 30 mg once daily): −6.24
- Serum CRP, mean change from baseline at week 4 ([1]; 30 mg once daily): -13.28 mg/L
- TJC68, mean change from baseline at week 4 ([1]; 30 mg once daily): −10.18
- ACR20 responders at week 4 ([1]; 75 mg once daily): 12 (54.5) no. (%)
- ACR50 responders at week 4 ([1]; 75 mg once daily): 6 (27.3) no. (%)
- DAS28‐CRP, mean change from baseline at week 4 ([1]; 75 mg once daily): −1.72
- EULAR cumulative score, good/moderate, at week 4 ([1]; 75 mg once daily): 68.2%
- HAQ DI score, mean change from baseline at week 4 ([1]; 75 mg once daily): −0.47
- Patient's assessment of pain, mean change from baseline at week 4 ([1]; 75 mg once daily): −21.27 0–10‐cm VAS
- Patient's global assessment of disease activity, mean change from baseline at week 4 ([1]; 75 mg once daily): −21.00 0–10‐cm VAS
- Physician's global assessment of disease activity, mean change from baseline at week 4 ([1]; 75 mg once daily): −27.09 0–10‐cm VAS
- Remission rate (DAS28‐CRP <2.6) at week 4 ([1]; 75 mg once daily): 3 (13.6) no. (%)
- SJC66, mean change from baseline at week 4 ([1]; 75 mg once daily): −8.42
- Serum CRP, mean change from baseline at week 4 ([1]; 75 mg once daily): -15.09 mg/L
- TJC68, mean change from baseline at week 4 ([1]; 75 mg once daily): −13.72
- ACR20 responders at week 4 ([1]; 150 mg once daily): 6 (40.0) no. (%)
- ACR50 responders at week 4 ([1]; 150 mg once daily): 0 no. (%)
- DAS28‐CRP, mean change from baseline at week 4 ([1]; 150 mg once daily): −1.80
- EULAR cumulative score, good/moderate, at week 4 ([1]; 150 mg once daily): 66.7%
- HAQ DI score, mean change from baseline at week 4 ([1]; 150 mg once daily): −0.26
- Patient's assessment of pain, mean change from baseline at week 4 ([1]; 150 mg once daily): −14.07 0–10‐cm VAS
- Patient's global assessment of disease activity, mean change from baseline at week 4 ([1]; 150 mg once daily): −12.33 0–10‐cm VAS
- Physician's global assessment of disease activity, mean change from baseline at week 4 ([1]; 150 mg once daily): −24.87 0–10‐cm VAS
- Remission rate (DAS28‐CRP <2.6) at week 4 ([1]; 150 mg once daily): 0 no. (%)
- SJC66, mean change from baseline at week 4 ([1]; 150 mg once daily): −10.52
- Serum CRP, mean change from baseline at week 4 ([1]; 150 mg once daily): -20.50 mg/L
- TJC68, mean change from baseline at week 4 ([1]; 150 mg once daily): −14.85
- patients achieving remission (DAS28‐CRP <2.6) ([1]; 300 mg group, within 4 weeks): up to 25%
- ACR20 responders at week 4 ([1]; 300 mg once daily): 13 (65.0) no. (%)
- ACR50 responders at week 4 ([1]; 300 mg once daily): 9 (45.0) no. (%)
- DAS28‐CRP, mean change from baseline at week 4 ([1]; 300 mg once daily): −2.25
- EULAR cumulative score, good/moderate, at week 4 ([1]; 300 mg once daily): 80.0%
- HAQ DI score, mean change from baseline at week 4 ([1]; 300 mg once daily): −0.68
- Patient's assessment of pain, mean change from baseline at week 4 ([1]; 300 mg once daily): −29.85 0–10‐cm VAS
- Patient's global assessment of disease activity, mean change from baseline at week 4 ([1]; 300 mg once daily): −25.85 0–10‐cm VAS
- Physician's global assessment of disease activity, mean change from baseline at week 4 ([1]; 300 mg once daily): −29.20 0–10‐cm VAS
- Remission rate (DAS28‐CRP <2.6) at week 4 ([1]; 300 mg once daily): 5 (25.0) no. (%)
- SJC66, mean change from baseline at week 4 ([1]; 300 mg once daily): −8.48
- Serum CRP, mean change from baseline at week 4 ([1]; 300 mg once daily): -20.98 mg/L
- TJC68, mean change from baseline at week 4 ([1]; 300 mg once daily): −14.68
- patients achieving an ACR20 response ([1]; study 2, 300 mg, week 4): 65%
- treatment-related TEAE: Abdominal discomfort (RA patients): 0 number (%) of patients
- treatment-related TEAE: Abdominal pain, upper (RA patients): 0 number (%) of patients
- treatment-related TEAE: Aspartate aminotransferase increased (RA patients): 1 (5.9) number (%) of patients
- treatment-related TEAE: Blood amylase increased (RA patients): 0 number (%) of patients
- treatment-related TEAE: Blood and lymphatic system disorders (RA patients): 0 number (%) of patients
- treatment-related TEAE: Blood triglycerides increased (RA patients): 1 (5.9) number (%) of patients
- treatment-related TEAE: Cystitis, noninfectious (RA patients): 0 number (%) of patients
- treatment-related TEAE: Duodenogastric reflux (RA patients): 0 number (%) of patients
- treatment-related TEAE: Ear and labyrinth disorders (RA patients): 0 number (%) of patients
- treatment-related TEAE: Gastrointestinal disorders (RA patients): 1 (5.9) number (%) of patients
- treatment-related TEAE: Gastrointestinal pain (RA patients): 0 number (%) of patients
- treatment-related TEAE: General disorders and administration site reactions (RA patients): 0 number (%) of patients
- treatment-related TEAE: Gingival bleeding (RA patients): 0 number (%) of patients
- treatment-related TEAE: Infections and infestations (RA patients): 0 number (%) of patients
